Measured values as given in ChEMBL document CHEMBL5303300, “EUbOPEN Chemogenomics Library - Multiplex” (2023).
Where “and” joins values, the source holds several entries; their conditions need not be identical. Equal values may be shown once.

Experiments:
Fibroblast = assay: Multiplex assay against human fibroblast; format: toxicity, cell-based; details: number of replicates 2
Method in brief: (§1)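 Tubulin, mitochondrial-mass and membrane-permeability phenotypes are per cents of healthy-nucleus cells. Cells were gated by CellPathfinder machine learning into Hoechst high-intensity objects or normal cells, normal cells into healthy, pyknosed or fragmented nuclei, and pyknosed cells into mitotic or apoptotic. Before that, live cells stained at seeding with Hoechst33342, BioTracker Green Microtubule Cytoskeleton Dye, MitoTracker Red and Annexin V Alexa Fluor 680 were imaged on a CQ1 microscope at 37°C and 5% CO2 after compound addition.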

HEK-293T = assay: Multiplex assay against HEK293T; format: toxicity, cell-based; details: human, number of replicates 2; method in brief: as §1
[1] = 12 h, 1 µM, compound concentration 1 uM
[2] = 12 h, 10 µM, compound concentration 10 uM
[3] = 24 h, 1 µM, compound concentration 1 uM
[4] = 24 h, 10 µM, compound concentration 10 uM
[5] = 48 h, 1 µM, compound concentration 1 uM
[6] = 48 h, 10 µM, compound concentration 10 uM

CN(C)C/C=C/C(=O)Nc1cccc(S(=O)(=O)N2CCC(NC(=O)c3n[nH]cc3NC(=O)c3c(Cl)cc(Cl)cc3Cl)CC2)c1
Population Apoptotic (%) (Fibroblast; [1]): 51% and 32% | Population Fragmented Nuclei (%) (Fibroblast; [1]): 12% and 7% | Population Healthy Nuclei (%) (Fibroblast; [1]): 59% and 65% | Population Hoechst High Intensity Objects (%) (Fibroblast; [1]): 0% and 1% | Population Membrane Permeable-Phenotype (%) (Fibroblast; [1]): 11% and 14% | Population Mitochondria Different-Phenotype (%) (Fibroblast; [1]): 1% and 5% | Population Mitotic Cells (%) (Fibroblast; [1]): 48% and 67% | Population Normal (%) (Fibroblast; [1]): 100% and 98% | Population Pyknosed Nuclei (%) (Fibroblast; [1]): 28% and 26% | Population Tubulin-Different-Phenotype (%) (Fibroblast; [1]): 45% and 40% | Total Cell Count (Fibroblast; [1]): 158 and 185 | Population Apoptotic (%) (Fibroblast; [2]): 47% and 44% | Population Fragmented Nuclei (%) (Fibroblast; [2]): 28% and 26% | Population Healthy Nuclei (%) (Fibroblast; [2]): 36% and 40% | Population Hoechst High Intensity Objects (%) (Fibroblast; [2]): 0% | Population Membrane Permeable-Phenotype (%) (Fibroblast; [2]): 18% and 10% | Population Mitochondria Different-Phenotype (%) (Fibroblast; [2]): 4% and 5% | Population Mitotic Cells (%) (Fibroblast; [2]): 52% and 55% | Population Normal (%) (Fibroblast; [2]): 100% | Population Pyknosed Nuclei (%) (Fibroblast; [2]): 34% and 32% | Population Tubulin-Different-Phenotype (%) (Fibroblast; [2]): 82% and 72% | Total Cell Count (Fibroblast; [2]): 243 and 248 | Population Apoptotic (%) (Fibroblast; [3]): 74% and 57% | Population Fragmented Nuclei (%) (Fibroblast; [3]): 12% and 11% | Population Healthy Nuclei (%) (Fibroblast; [3]): 62% and 63% | Population Hoechst High Intensity Objects (%) (Fibroblast; [3]): 0% | Population Membrane Permeable-Phenotype (%) (Fibroblast; [3]): 12% and 17% | Population Mitochondria Different-Phenotype (%) (Fibroblast; [3]): 6% and 3% | Population Mitotic Cells (%) (Fibroblast; [3]): 25% and 42% | Population Normal (%) (Fibroblast; [3]): 100% | Population Pyknosed Nuclei (%) (Fibroblast; [3]): 25% | Population Tubulin-Different-Phenotype (%) (Fibroblast; [3]): 52% and 41% | Total Cell Count (Fibroblast; [3]): 140 and 177 | Population Apoptotic (%) (Fibroblast; [4]): 73% and 77% | Population Fragmented Nuclei (%) (Fibroblast; [4]): 19% and 21% | Population Healthy Nuclei (%) (Fibroblast; [4]): 15% and 20% | Population Hoechst High Intensity Objects (%) (Fibroblast; [4]): 0% | Population Membrane Permeable-Phenotype (%) (Fibroblast; [4]): 25% and 12% | Population Mitochondria Different-Phenotype (%) (Fibroblast; [4]): 25% and 21% | Population Mitotic Cells (%) (Fibroblast; [4]): 26% and 22% | Population Normal (%) (Fibroblast; [4]): 99% and 100% | Population Pyknosed Nuclei (%) (Fibroblast; [4]): 65% and 57% | Population Tubulin-Different-Phenotype (%) (Fibroblast; [4]): 80% and 74% | Total Cell Count (Fibroblast; [4]): 227 and 226 | Population Apoptotic (%) (Fibroblast; [5]): 70% and 64% | Population Fragmented Nuclei (%) (Fibroblast; [5]): 14% and 12% | Population Healthy Nuclei (%) (Fibroblast; [5]): 44% and 50% | Population Hoechst High Intensity Objects (%) (Fibroblast; [5]): 0% | Population Membrane Permeable-Phenotype (%) (Fibroblast; [5]): 18% | Population Mitotic Cells (%) (Fibroblast; [5]): 29% and 35% | Population Normal (%) (Fibroblast; [5]): 100% | Population Pyknosed Nuclei (%) (Fibroblast; [5]): 40% and 37% | Population Tubulin-Different-Phenotype (%) (Fibroblast; [5]): 39% and 51% | Total Cell Count (Fibroblast; [5]): 166 and 150 | Population Apoptotic (%) (Fibroblast; [6]): 91% and 94% | Population Fragmented Nuclei (%) (Fibroblast; [6]): 16% and 12% | Population Healthy Nuclei (%) (Fibroblast; [6]): 5% and 6% | Population Hoechst High Intensity Objects (%) (Fibroblast; [6]): 1% and 0% | Population Membrane Permeable-Phenotype (%) (Fibroblast; [6]): 80% and 66% | Population Mitochondria Different-Phenotype (%) (Fibroblast; [6]): 10% and 0% | Population Mitotic Cells (%) (Fibroblast; [6]): 8% and 5% | Population Normal (%) (Fibroblast; [6]): 98% and 99% | Population Pyknosed Nuclei (%) (Fibroblast; [6]): 77% and 80% | Population Tubulin-Different-Phenotype (%) (Fibroblast; [6]): 70% and 66% | Total Cell Count (Fibroblast; [6]): 191 and 189 | Population Apoptotic (%) (HEK-293T; [1]): 38% and 72% | Population Fragmented Nuclei (%) (HEK-293T; [1]): 3% and 4% | Population Healthy Nuclei (%) (HEK-293T; [1]): 89% and 87% | Population Hoechst High Intensity Objects (%) (HEK-293T; [1]): 10% | Population Membrane Permeable-Phenotype (%) (HEK-293T; [1]): 2% and 1% | Population Mitochondria Different-Phenotype (%) (HEK-293T; [1]): 49% and 45% | Population Mitotic Cells (%) (HEK-293T; [1]): 61% and 28% | Population Normal (%) (HEK-293T; [1]): 89% | Population Pyknosed Nuclei (%) (HEK-293T; [1]): 6% and 7% | Population Tubulin-Different-Phenotype (%) (HEK-293T; [1]): 86% and 90% | Total Cell Count (HEK-293T; [1]): 376 and 356 | Population Apoptotic (%) (HEK-293T; [2]): 87% and 90% | Population Fragmented Nuclei (%) (HEK-293T; [2]): 2% and 4% | Population Healthy Nuclei (%) (HEK-293T; [2]): 84% and 79% | Population Hoechst High Intensity Objects (%) (HEK-293T; [2]): 16% and 14% | Population Membrane Permeable-Phenotype (%) (HEK-293T; [2]): 5% and 1% | Population Mitochondria Different-Phenotype (%) (HEK-293T; [2]): 87% and 88% | Population Mitotic Cells (%) (HEK-293T; [2]): 12% and 9% | Population Normal (%) (HEK-293T; [2]): 83% and 85% | Population Pyknosed Nuclei (%) (HEK-293T; [2]): 13% and 16% | Population Tubulin-Different-Phenotype (%) (HEK-293T; [2]): 96% and 97% | Total Cell Count (HEK-293T; [2]): 417 and 374 | Population Apoptotic (%) (HEK-293T; [3]): 80% | Population Fragmented Nuclei (%) (HEK-293T; [3]): 2% and 3% | Population Healthy Nuclei (%) (HEK-293T; [3]): 90% and 85% | Population Hoechst High Intensity Objects (%) (HEK-293T; [3]): 13% and 11% | Population Membrane Permeable-Phenotype (%) (HEK-293T; [3]): 1% and 0%
